Experimental data taken from ChEMBL document CHEMBL4689842, “EUbOPEN Chemogenomics Library wave 1” (2021).
Where “and” joins values, the source holds several entries; their conditions need not be identical. Identical values can stand only once.

System: Fibroblast
Assay: Multiplex assay against human fibroblast
Assay type: toxicity, cell-based
Summary of the method: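 Values for tubulin, mitochondrial-mass and membrane-permeability phenotypes are per cents of cells with healthy nuclei. These cells were identified by CellPathfinder machine-learning gating of live cells that had been stained at seeding with Hoechst33342, BioTracker Green Microtubule Cytoskeleton Dye, MitoTracker Red and Annexin V Alexa Fluor 680 and imaged on a CQ1 microscope at 37°C and 5% CO2 after compound addition. The gating first set Hoechst high-intensity objects apart from normal cells, then split normal cells into healthy, pyknosed or fragmented nuclei, and pyknosed cells into mitotic or apoptotic.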

[1] = 12 h, 1 µM, compound concentration 1 uM, replicate 1
[2] = 12 h, 1 µM, compound concentration 1 uM, replicate 2
[3] = 12 h, 10 µM, compound concentration 10 uM, replicate 1
[4] = 12 h, 10 µM, compound concentration 10 uM, replicate 2
[5] = 24 h, 1 µM, compound concentration 1 uM, replicate 1
[6] = 24 h, 1 µM, compound concentration 1 uM, replicate 2
[7] = 24 h, 10 µM, compound concentration 10 uM, replicate 1
[8] = 24 h, 10 µM, compound concentration 10 uM, replicate 2
[9] = 48 h, 1 µM, compound concentration 1 uM, replicate 1
[10] = 48 h, 1 µM, compound concentration 1 uM, replicate 2
[11] = 48 h, 10 µM, compound concentration 10 uM, replicate 1
[12] = 48 h, 10 µM, compound concentration 10 uM, replicate 2

SMILES: C[C@]12CC[C@@H]3c4ccc(O)cc4CC[C@H]3[C@@H]1CC[C@@H]2O [ESTRADIOL]
- Population Apoptotic (%) [1]: 73%
- Population Fragmented Nuclei (%) [1]: 30%
- Population Healthy Nuclei (%) [1]: 50%
- Population Hoechst High Intensity Objects (%) [1]: 21%
- Population Membrane Permeable-Phenotype (%) [1]: 20%
- Population Mitochondria Different-Phenotype (%) [1]: 9%
- Population Mitotic Cells (%) [1]: 26%
- Population Normal (%) [1]: 78%
- Population Pyknosed Nuclei (%) [1]: 18%
- Population Tubulin-Different-Phenotype (%) [1]: 46%
- Population Apoptotic (%) [2]: 50%
- Population Fragmented Nuclei (%) [2]: 8%
- Population Healthy Nuclei (%) [2]: 86%
- Population Hoechst High Intensity Objects (%) [2]: 5%
- Population Membrane Permeable-Phenotype (%) [2]: 4%
- Population Mitochondria Different-Phenotype (%) [2]: 8%
- Population Mitotic Cells (%) [2]: 50%
- Population Normal (%) [2]: 94%
- Population Pyknosed Nuclei (%) [2]: 5%
- Population Tubulin-Different-Phenotype (%) [2]: 14%
- Population Apoptotic (%) [3]: 75%
- Population Fragmented Nuclei (%) [3]: 24%
- Population Healthy Nuclei (%) [3]: 57%
- Population Hoechst High Intensity Objects (%) [3]: 14%
- Population Membrane Permeable-Phenotype (%) [3]: 20%
- Population Mitochondria Different-Phenotype (%) [3]: 7%
- Population Mitotic Cells (%) [3]: 25%
- Population Normal (%) [3]: 85%
- Population Pyknosed Nuclei (%) [3]: 18%
- Population Tubulin-Different-Phenotype (%) [3]: 33%
- Population Apoptotic (%) [4]: 25%
- Population Fragmented Nuclei (%) [4]: 9%
- Population Healthy Nuclei (%) [4]: 77%
- Population Hoechst High Intensity Objects (%) [4]: 8%
- Population Membrane Permeable-Phenotype (%) [4]: 4%
- Population Mitochondria Different-Phenotype (%) [4]: 12%
- Population Mitotic Cells (%) [4]: 75%
- Population Normal (%) [4]: 91%
- Population Pyknosed Nuclei (%) [4]: 12%
- Population Tubulin-Different-Phenotype (%) [4]: 25%
- Population Apoptotic (%) [5]: 45%
- Population Fragmented Nuclei (%) [5]: 33%
- Population Healthy Nuclei (%) [5]: 50%
- Population Hoechst High Intensity Objects (%) [5]: 18%
- Population Membrane Permeable-Phenotype (%) [5]: 29%
- Population Mitochondria Different-Phenotype (%) [5]: 3%
- Population Mitotic Cells (%) [5]: 55%
- Population Normal (%) [5]: 82%
- Population Pyknosed Nuclei (%) [5]: 16%
- Population Tubulin-Different-Phenotype (%) [5]: 43%
- Population Apoptotic (%) [6]: 50%
- Population Fragmented Nuclei (%) [6]: 4%
- Population Healthy Nuclei (%) [6]: 89%
- Population Hoechst High Intensity Objects (%) [6]: 3%
- Population Membrane Permeable-Phenotype (%) [6]: 4%
- Population Mitochondria Different-Phenotype (%) [6]: 9%
- Population Mitotic Cells (%) [6]: 50%
- Population Normal (%) [6]: 96%
- Population Pyknosed Nuclei (%) [6]: 6%
- Population Tubulin-Different-Phenotype (%) [6]: 14%
- Population Apoptotic (%) [7]: 73%
- Population Fragmented Nuclei (%) [7]: 22%
- Population Healthy Nuclei (%) [7]: 60%
- Population Hoechst High Intensity Objects (%) [7]: 11%
- Population Membrane Permeable-Phenotype (%) [7]: 29%
- Population Mitochondria Different-Phenotype (%) [7]: 9%
- Population Mitotic Cells (%) [7]: 26%
- Population Normal (%) [7]: 88%
- Population Pyknosed Nuclei (%) [7]: 17%
- Population Tubulin-Different-Phenotype (%) [7]: 35%
- Population Apoptotic (%) [8]: 30%
- Population Fragmented Nuclei (%) [8]: 18%
- Population Healthy Nuclei (%) [8]: 68%
- Population Hoechst High Intensity Objects (%) [8]: 3%
- Population Membrane Permeable-Phenotype (%) [8]: 5%
- Population Mitochondria Different-Phenotype (%) [8]: 11%
- Population Mitotic Cells (%) [8]: 70%
- Population Normal (%) [8]: 96%
- Population Pyknosed Nuclei (%) [8]: 13%
- Population Tubulin-Different-Phenotype (%) [8]: 43%
- Population Apoptotic (%) [9]: 83%
- Population Fragmented Nuclei (%) [9]: 42%
- Population Healthy Nuclei (%) [9]: 51%
- Population Hoechst High Intensity Objects (%) [9]: 24%
- Population Membrane Permeable-Phenotype (%) [9]: 26%
- Population Mitochondria Different-Phenotype (%) [9]: 0%
- Population Mitotic Cells (%) [9]: 16%
- Population Normal (%) [9]: 75%
- Population Pyknosed Nuclei (%) [9]: 5%
- Population Tubulin-Different-Phenotype (%) [9]: 42%
- Population Apoptotic (%) [10]: 0%
- Population Fragmented Nuclei (%) [10]: 24%
- Population Healthy Nuclei (%) [10]: 74%
- Population Hoechst High Intensity Objects (%) [10]: 14%
- Population Membrane Permeable-Phenotype (%) [10]: 8%
- Population Mitotic Cells (%) [10]: 100%
- Population Normal (%) [10]: 85%
- Population Pyknosed Nuclei (%) [10]: 1%
- Population Tubulin-Different-Phenotype (%) [10]: 26%
- Population Apoptotic (%) [11]: 66%
- Population Fragmented Nuclei (%) [11]: 36%
- Population Healthy Nuclei (%) [11]: 58%
- Population Hoechst High Intensity Objects (%) [11]: 13%
- Population Membrane Permeable-Phenotype (%) [11]: 11%
- Population Mitochondria Different-Phenotype (%) [11]: 3%
- Population Mitotic Cells (%) [11]: 33%
- Population Normal (%) [11]: 86%
- Population Pyknosed Nuclei (%) [11]: 5%
- Population Tubulin-Different-Phenotype (%) [11]: 17%
- Population Apoptotic (%) [12]: 0%
- Population Fragmented Nuclei (%) [12]: 32%
- Population Healthy Nuclei (%) [12]: 65%
- Population Hoechst High Intensity Objects (%) [12]: 2%
- Population Membrane Permeable-Phenotype (%) [12]: 16%
- Population Mitochondria Different-Phenotype (%) [12]: 1%
- Population Mitotic Cells (%) [12]: 100%
- Population Normal (%) [12]: 97%
- Population Pyknosed Nuclei (%) [12]: 2%
- Population Tubulin-Different-Phenotype (%) [12]: 41%

SMILES: CNC(=O)c1ccc(Nc2ncc(C(F)(F)F)c(NCc3nccnc3N(C)S(C)(=O)=O)n2)cc1 [DEFACTINIB]
- Population Apoptotic (%) [1]: 66% and 80%
- Population Fragmented Nuclei (%) [1]: 31% and 21%
- Population Healthy Nuclei (%) [1]: 51% and 60%
- Population Hoechst High Intensity Objects (%) [1]: 12% and 14%
- Population Membrane Permeable-Phenotype (%) [1]: 8% and 23%
- Population Mitochondria Different-Phenotype (%) [1]: 2% and 4%
- Population Mitotic Cells (%) [1]: 33% and 20%
- Population Normal (%) [1]: 87% and 85%
- Population Pyknosed Nuclei (%) [1]: 17%
- Total Cell Count [1]: 217 and 234
- Population Apoptotic (%) [2]: 25% and 42%
- Population Fragmented Nuclei (%) [2]: 60% and 57%
- Population Healthy Nuclei (%) [2]: 32% and 27%
- Population Hoechst High Intensity Objects (%) [2]: 22% and 35%
- Population Membrane Permeable-Phenotype (%) [2]: 0% and 7%
- Population Mitochondria Different-Phenotype (%) [2]: 15% and 23%
- Population Mitotic Cells (%) [2]: 75% and 57%
- Population Normal (%) [2]: 77% and 64%
- Population Pyknosed Nuclei (%) [2]: 6% and 14%
- Population Tubulin-Different-Phenotype (%) [2]: 20% and 38%
- Total Cell Count [2]: 79 and 73
- Population Apoptotic (%) [3]: 90% and 80%
- Population Fragmented Nuclei (%) [3]: 24% and 29%
- Population Healthy Nuclei (%) [3]: 58%
- Population Hoechst High Intensity Objects (%) [3]: 8%
- Population Membrane Permeable-Phenotype (%) [3]: 21% and 7%
- Population Mitochondria Different-Phenotype (%) [3]: 3%
- Population Mitotic Cells (%) [3]: 9% and 20%
- Population Normal (%) [3]: 91%
- Population Pyknosed Nuclei (%) [3]: 17% and 12%
- Total Cell Count [3]: 208 and 174
- Population Apoptotic (%) [4]: 42% and 33%
- Population Fragmented Nuclei (%) [4]: 42% and 66%
- Population Healthy Nuclei (%) [4]: 47% and 25%
- Population Hoechst High Intensity Objects (%) [4]: 24% and 47%
- Population Membrane Permeable-Phenotype (%) [4]: 12% and 0%
- Population Mitochondria Different-Phenotype (%) [4]: 18% and 50%
- Population Mitotic Cells (%) [4]: 57% and 66%
- Population Normal (%) [4]: 75% and 52%
- Population Pyknosed Nuclei (%) [4]: 10% and 7%
- Population Tubulin-Different-Phenotype (%) [4]: 54% and 40%
- Total Cell Count [4]: 93 and 74
- Population Apoptotic (%) [5]: 66% and 85%
- Population Fragmented Nuclei (%) [5]: 23% and 35%
- Population Healthy Nuclei (%) [5]: 59% and 48%
- Population Hoechst High Intensity Objects (%) [5]: 18% and 11%
- Population Mitochondria Different-Phenotype (%) [5]: 3% and 7%
- Population Mitotic Cells (%) [5]: 33% and 14%
- Population Normal (%) [5]: 81% and 88%
- Population Pyknosed Nuclei (%) [5]: 16% and 15%
- Total Cell Count [5]: 205 and 241
- Population Fragmented Nuclei (%) [6]: 55% and 61%
- Population Healthy Nuclei (%) [6]: 39% and 19%
- Population Hoechst High Intensity Objects (%) [6]: 30% and 29%
- Population Mitochondria Different-Phenotype (%) [6]: 5% and 0%
- Population Mitotic Cells (%) [6]: 100% and 40%
- Population Normal (%) [6]: 69% and 70%
- Total Cell Count [6]: 62 and 74
- Population Apoptotic (%) [7]: 80% and 73%
- Population Fragmented Nuclei (%) [7]: 33% and 25%
- Population Healthy Nuclei (%) [7]: 45% and 64%
- Population Hoechst High Intensity Objects (%) [7]: 10% and 15%
- Population Membrane Permeable-Phenotype (%) [7]: 21% and 10%
- Population Mitotic Cells (%) [7]: 20% and 26%
- Population Normal (%) [7]: 89% and 84%
- Population Pyknosed Nuclei (%) [7]: 21% and 9%
- Total Cell Count [7]: 210 and 186
- Population Apoptotic (%) [8]: 75% and 50%
- Population Fragmented Nuclei (%) [8]: 49% and 57%
- Population Healthy Nuclei (%) [8]: 44% and 37%
- Population Hoechst High Intensity Objects (%) [8]: 27% and 35%
- Population Membrane Permeable-Phenotype (%) [8]: 14% and 0%
- Population Mitochondria Different-Phenotype (%) [8]: 10% and 13%
- Population Mitotic Cells (%) [8]: 25% and 50%
- Population Normal (%) [8]: 72% and 64%
- Population Pyknosed Nuclei (%) [8]: 6% and 5%
- Population Tubulin-Different-Phenotype (%) [8]: 46% and 26%
- Total Cell Count [8]: 87 and 62
